Compound activity as filed in PubChem.
Dynein transport – blocks dynein driven cargo transport along microtubules. 3617.4 mouse cells, GR-EGFP nuclear translocation imaging; test concentration mostly 20 µM; stimulated with dexamethasone, 1 µM; hits give low values. z-score, hits read low. actives 0.47% (n = 220,000). AID 1381;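 active = plate z-score of nuclear minus cytoplasmic receptor signal below a set negative limit, without overly bright fluorescence or cell loss, cut at about -3.5 in these data, passing the limit was not always enough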;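 note: z-score of nuclear minus cytoplasmic ring GR-EGFP intensity difference per well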
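Buffer or medium – tet-free medium with charcoal-stripped serum · Signal – automated 10x imaging of fixed Hoechst-stained cells · Also added – dexamethasone agonist, 1.0 µM final, for 30 min · Incubation – induction 48 h, compound 1 h, agonist 30 min · Read-out – GR-EGFP nuclear translocation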
NOD2 RIPK2 PPI – inhibitors of human NOD2-RIPK2 interaction; actives 0.38% (n = 360,000); CHO BLA complementation NOD2-RIPK2, CCF4 ratio; inhibition, % at 4.98 µM; O43353; in the data active = inhibition above about 21%;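 note: 0% = vehicle only and 100% = reference blocker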
TLR4-MyD88 BLA – inhibitors of human TLR4-MyD88 binding; O00206+Q99836; HeLa CL3-4 TLR4/MyD88 BLA complementation, FRET ratio; inhibition, % at 8.4 µM; actives 0.18% (n = 200,000); in the data active = inhibition above about 25%;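 note: 0% = vehicle and 100% = reference inhibitor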
ABHD5-PLIN5 inh – inhibitors of human ABHD5-perilipin-5 interaction; Split G. princeps luciferase complementation, luminescence, 4 h; inhibition, % at 4 µM; actives 0.78% (n = 360,000); AID 602281;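 active = inhibition above the mean inhibition across every tested compound plus 3 SD, cut at about 22% in these data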;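 note: 0% = DMSO only wells and the 100% control is not disclosed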
TLR9-MyD88 block – blocks human TLR9 binding to MyD88. Q9NR96+Q99836. inhibition, % at 4.98 µM. actives 0.21% (n = 340,000). AID 504734. CHO BLA complementation TLR9-MyD88, CCF4 FRET ratio;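 active = inhibition above the mean over all tested compounds plus 3 SD, cut at about 21% in these data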;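 note: 0% = DMSO only wells and 100% = clavulanate BLA inhibitor control wells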
B2AR ag – human beta-2 adrenergic receptor agonism by FAP; P07550; actives 0.43% (n = 340,000); AID 504454; Am2.2-beta2AR cells, FAP receptor internalization, flow cytometry; response, % (no concentration beside the values);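 active = response above a set limit, near 3 SD of response in nonfluorescent compounds, cut at about 42% in these data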
ABHD5 PLIN5 conf – ABHD5-PLIN5 interaction inhibition, confirmed; shares compounds with ABHD5-PLIN5 inh; biochemical ABHD5-PLIN5 interaction, luminescence; inhibition, % at 4 µM; actives 67% (n = 2,200); AID 651612; in the data active = inhibition above about 23%;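 note: 0% = DMSO vehicle wells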
HNF4 split-luc – counter-screen for ABHD5-PLIN5 inhibitors: HNF4 split-luciferase; AID 651674; HNF4 dimerization, luminescence, biochemical; inhibition, % at 4 µM; shares compounds with ABHD5-PLIN5 inh; actives 77% (n = 2,200);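 active = mean inhibition across replicate wells exceeding the computed hit threshold, cut at about 13% in these data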;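 note: light from luciferase halves that rejoin when HNF4 fusion proteins dimerize; 0% = DMSO only wells and the 100% control is not given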
NOD2 RIPK2 conf – confirmation of human NOD2-RIPK2 interaction inhibitors; shares compounds with NOD2 RIPK2 PPI; CHO cells, NOD2-RIPK2 BLA complementation, CCF4 FRET; inhibition, % at 4.98 µM; actives 70% (n = 1,200); AID 624370;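 active = mean inhibition across replicates above a set limit taken from the earlier primary screen, cut at about 21% in these data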;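 note: 0% = DMSO-only wells and the high end = clavulanate BLA-blocked wells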
BLA counter – NOD2-RIPK2 counterscreen BLA reporter activity; shares compounds with NOD2 RIPK2 PPI; CHO BLA reporter, CCF4 FRET ratio; inhibition, % at 4.98 µM; actives 57% (n = 1,200);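 active = mean inhibition above the low-control mean inhibition plus three low-control SD, cut at about 11% in these data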;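 note: 0% = DMSO only wells and 100% = clavulanate high control wells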
An asterisk follows results filed as active; . = no result shown. Sampled rows, rich in hits. Any-hit rate of the full collection: about 1.6%.

SMILES	Dynein transport	NOD2 RIPK2 PPI	TLR4-MyD88 BLA	ABHD5-PLIN5 inh	TLR9-MyD88 block	B2AR ag	NOD2 RIPK2 conf	BLA counter	others
CC(=O)c1cn(CCOc2ccc(F)cc2)c2ccccc12	.	4.1	.	5.2	3.1	-8.1	.	.
Cc1cccc(OCCCC(=O)Nc2nccs2)c1C	-1.26	0.3	.	0.5	8.8	-1.6	.	.
Cc1ccc(NC(=O)Cn2sc3nc(C)cc(C)c3c2=O)c(Cl)c1	-0.984	21.0*	.	65.2*	9.3	-16.2	10.2	1.3	ABHD5 PLIN5 conf=10.0;HNF4 split-luc=97.9*
O=[N+]([O-])/C=C\c1ccc(N2CCCC2)c(F)c1	-2.92	31.0*	13.0	64.2*	13.0	37.7	77.1*	22.5*	ABHD5 PLIN5 conf=98.4*;HNF4 split-luc=100.0*
O=C(/C=C/c1cccs1)c1cc(Br)ccc1OC(=O)N1CCOCC1	-4.91*	1.5	2.2	25.4*	0.2	-9.0	.	.	ABHD5 PLIN5 conf=57.0*;HNF4 split-luc=39.6*
CCOC(=O)C1(C)CCCN1C(=O)c1ccc(N(C)C)cc1 (configuration not stated)	.	-8.3	.	4.0	.	.	.	.
CNC[C@@H](CC1CCCCC1)NC[C@H](CC(C)C)NCCc1cccc(C(F)(F)F)c1	.	21.4*	.	16.8	-5.2	42.7*	27.6*	5.7
Clc1nssc1=Nc1nncs1	.	26.8*	.	72.5*	7.7	1.4	28.9*	2.9	ABHD5 PLIN5 conf=64.4*;HNF4 split-luc=100.8*
CCNC(=S)Nc1ccc2cn[nH]c2c1	-0.371	-0.6	-7.4	-4.3	-0.7	-6.5	.	.
C[C@@H]1CN([C@@H](C)CO)C(=O)c2cc(Br)cnc2O[C@@H]1CN(C)Cc1ccc(Oc2ccccc2)cc1	.	11.0	.	-0.1	-5.9	.	.	.
CCN1C(=O)c2cccc3c(S(=O)(=O)N4CCC(C)CC4)ccc1c23	.	22.6*	.	6.2	18.3	-10.3	22.4*	25.1*
COc1ccc(N2CCN(CC(=O)Nc3ccc(C)cc3Br)CC2)cc1	.	25.8*	.	4.3	-8.1	1.3	-6.9	-6.6
O=C(NCc1ccc2c(c1)OCO2)c1nc(S(=O)(=O)Cc2ccccc2)ncc1Cl	.	35.9*	.	53.8*	-0.2	9.5	29.4*	6.2	ABHD5 PLIN5 conf=87.5*;HNF4 split-luc=106.4*
O=C(/C=C/c1cccnc1)c1cc(F)ccc1O	-3.43	-10.3	.	0.0	8.9	-4.7	.	.
Brc1ccc2nc(C3CCCCC3)c(Cc3ccccc3)n2c1	.	7.1	.	-7.1	.	.	.	.
COc1ccc(/C=C/C(=O)c2cc(F)ccc2OC(=O)c2ccc(OC)c(OC)c2)cc1OC	-1.79	3.1	-7.4	46.0*	-6.6	12.0	.	.	ABHD5 PLIN5 conf=76.6*;HNF4 split-luc=52.4*
CCCCNc1c(-c2ccc(-c3ccc(C(C)=O)cc3)c(OC)c2)nc2cnccn12	.	22.9*	.	-10.6	9.0	-1.4	20.8	29.7*
Cc1cc(C)c2c(=O)n(CC(=O)Nc3ccc(Cl)cc3)sc2n1	-1.67	30.9*	.	76.4*	17.9	12.7	35.6*	6.1	ABHD5 PLIN5 conf=40.8*;HNF4 split-luc=107.8*
CCOC(=O)[C@]12CCC=C1N(Cc1ccc(Cl)cc1Cl)C(=O)[C@H](CC(=O)N1CCN(C(=O)c3ccco3)CC1)C2	.	-0.3	.	14.1	.	.	.	.
COCCc1ccc(OC2(C)CCN(Cc3cccc(OCOC)c3)C2)cc1 (configuration not stated)	.	-3.0	.	2.7	.	.	.	.
O=C(O)c1cccc(-c2ccc(/C=N/Nc3ccc([N+](=O)[O-])cc3)o2)c1	0.232	27.8*	.	11.3	19.2	-187.7	30.0*	31.6*
CCOC(=O)CNc1c(-c2ccc(Cl)cc2)nc2cnccn12	3.3	28.0*	6.1	-5.1	3.6	9.9	24.8*	24.4*
NS(=O)(=O)c1cccc(Nc2nc3ccccc3nc2NS(=O)(=O)c2ccc(Cl)cc2)c1	.	-3.5	.	7.5	-3.2	5.5	.	.
CCOc1ccc(C(=O)/C=C/c2cn(CN3CCN(C)CC3)c3ccccc23)cc1	-0.0334	26.1*	14.8	-5.0	16.1	0.6	23.7*	36.7*
Cc1cccc(S(=O)(=O)NC(=O)C2(C)CCN2C(=O)C2(c3ccc(Cl)cc3)CCC2)c1 (configuration not stated)	.	2.1	.	-5.8	.	.	.	.
SMILES	Dynein transport	NOD2 RIPK2 PPI	TLR4-MyD88 BLA	ABHD5-PLIN5 inh	TLR9-MyD88 block	B2AR ag	NOD2 RIPK2 conf	BLA counter	others
O=C(NCc1ccc2c(c1)OCO2)c1nc(S(=O)(=O)Cc2ccccc2F)ncc1Cl	.	79.3*	.	76.3*	14.2	15.8	54.9*	14.3*	ABHD5 PLIN5 conf=84.2*;HNF4 split-luc=106.0*
Cc1ccc(CNC(=O)CCc2nnc(Cc3ccc(-c4ccccc4)cc3)o2)o1	-0.504	-5.6	2.2	28.1*	0.2	-16.1	.	.	ABHD5 PLIN5 conf=10.1;HNF4 split-luc=5.5
CSc1ncc(Cl)c(C(=O)Nc2nnc(SC/C=C/c3ccccc3)s2)n1	0.123	-5.9	3.5	6.0	2.0	-0.5	.	.
CCn1c(C)c(C)c2cc(C(=O)NCCc3ccco3)ccc21	.	-7.9	.	30.0*	-5.0	16.1	.	.	ABHD5 PLIN5 conf=9.5;HNF4 split-luc=16.3*
CC(C)[C@H](NC(=O)N1c2ccccc2NC(=O)[C@@H]1C(C)C)C(=O)N1CCC(C(=O)O)CC1	.	2.6	.	-0.2	0.9	2.7	.	.
CN1OC[C@@H]2CN(S(=O)(=O)c3ccccc3)[C@H](c3ccccc3Br)C[C@@H]21	.	32.7*	.	-10.6	.	.	-4.7	-4.6
C[C@H]1[C@H](NC(=O)C(=NOC(C)(C)C(=O)O)c2csc(N)n2)C(=O)N1S(=O)(=O)O	.	-0.2	.	3.2	-1.1	3.3	.	.
CCc1ccc(-c2nc3ccc(Br)cc3c(C(=O)O)c2C)s1	.	-1.5	.	3.5	4.4	7.1	.	.
CN(C(=O)CSc1nnc(-c2ccccc2F)n1N)C1CCCCC1	.	-3.5	.	4.3	-4.4	-12.7	.	.
O=S(=O)(c1ccccc1)c1ncc(C(F)(F)F)cc1O	-0.387	1.8	6.5	-7.2	0.7	-0.6	.	.
CCN(CC)C(=O)C1=C(C)N(Cc2ccc(F)cc2)C(=O)C(CC(=O)NC(c2ccccc2)c2ccccc2)C1 (configuration not stated)	.	5.3	.	5.4	-15.9	.	.	.
